{"source": "paper PMC4929832", "about": "(Nature, 2016)", "key": {"[1]": {"target": "EPH-B4 (Homo sapiens, UniProt P54760)", "test": "kinase panel", "assay_type": "biochemical"}, "[2]": {"target": "TEC (Homo sapiens, UniProt P42680)", "test": "kinase panel", "assay_type": "biochemical"}, "[3]": {"target": "CLK4 (Homo sapiens, UniProt Q9HAZ1)", "test": "kinase panel", "assay_type": "biochemical"}, "[4]": {"target": "Pregnane X Receptor (PXR; SXR) (Homo sapiens, UniProt O75469)", "test": "Pregnane X Receptor", "assay_type": "binding"}, "[5]": {"system": "panel of 250 protein kinases", "test": "Profiling against a panel of 250 protein kinases", "assay_type": "biochemical", "settings": "1 μM EAI045"}, "[6]": {"target": "GRK3 (Homo sapiens, UniProt P35626)", "test": "kinase panel", "assay_type": "biochemical"}, "[7]": {"target": "PKC-IOTA (Homo sapiens, UniProt P41743)", "test": "kinase panel", "assay_type": "biochemical"}, "[8]": {"target": "MAP4K4 (Homo sapiens, UniProt O95819)", "test": "kinase panel", "assay_type": "biochemical"}, "[9]": {"target": "NEK9 (Homo sapiens, UniProt Q8TD19)", "test": "kinase panel", "assay_type": "biochemical"}, "[10]": {"target": "MAP4K5 (Homo sapiens, UniProt Q9Y4K4)", "sequence (Q9Y4K4 whole entry)": "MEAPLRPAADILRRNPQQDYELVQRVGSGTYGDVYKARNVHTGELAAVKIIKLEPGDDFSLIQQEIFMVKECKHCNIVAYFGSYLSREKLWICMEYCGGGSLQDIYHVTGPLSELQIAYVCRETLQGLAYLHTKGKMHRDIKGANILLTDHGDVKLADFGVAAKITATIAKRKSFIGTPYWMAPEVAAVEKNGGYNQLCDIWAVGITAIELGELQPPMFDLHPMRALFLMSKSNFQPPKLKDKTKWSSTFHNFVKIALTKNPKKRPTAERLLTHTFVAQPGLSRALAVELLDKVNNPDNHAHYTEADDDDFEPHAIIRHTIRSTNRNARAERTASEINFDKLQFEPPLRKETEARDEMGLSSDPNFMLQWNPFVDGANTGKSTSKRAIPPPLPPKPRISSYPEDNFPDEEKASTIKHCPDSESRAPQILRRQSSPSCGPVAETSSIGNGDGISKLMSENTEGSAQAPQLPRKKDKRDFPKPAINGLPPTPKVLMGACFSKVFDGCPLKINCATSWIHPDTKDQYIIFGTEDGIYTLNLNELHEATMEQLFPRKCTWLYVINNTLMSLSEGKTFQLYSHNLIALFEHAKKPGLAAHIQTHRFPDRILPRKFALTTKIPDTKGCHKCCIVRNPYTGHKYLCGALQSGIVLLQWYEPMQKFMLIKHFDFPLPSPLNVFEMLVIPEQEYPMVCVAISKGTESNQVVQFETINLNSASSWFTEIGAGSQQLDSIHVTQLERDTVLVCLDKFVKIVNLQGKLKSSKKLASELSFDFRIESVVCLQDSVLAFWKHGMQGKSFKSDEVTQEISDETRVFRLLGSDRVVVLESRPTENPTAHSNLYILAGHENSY", "test": "kinase panel", "assay_type": "biochemical"}, "[11]": {"target": "PHK-GAMMA2 (Homo sapiens, UniProt P15735)", "test": "kinase panel", "assay_type": "biochemical"}, "[12]": {"target": "HIPK1 (Homo sapiens, UniProt Q86Z02)", "test": "kinase panel", "assay_type": "biochemical"}, "[13]": {"target": "FMS (Homo sapiens, UniProt P07333)", "test": "kinase panel", "assay_type": "biochemical"}, "[14]": {"target": "TAOK2 (Homo sapiens, UniProt Q9UL54)", "test": "kinase panel", "assay_type": "biochemical"}, "[15]": {"target": "PKN1 (Homo sapiens, UniProt Q16512)", "test": "kinase panel", "assay_type": "biochemical"}, "[16]": {"target": "HIPK4 (Homo sapiens, UniProt Q8NE63)", "test": "kinase panel", "assay_type": "biochemical"}, "[17]": {"target": "EPH-B2 (Homo sapiens, UniProt P29323)", "test": "kinase panel", "assay_type": "biochemical"}, "[18]": {"target": "ALK2 (Homo sapiens, UniProt Q04771)", "test": "kinase panel", "assay_type": "biochemical"}, "[19]": {"target": "IRR (Homo sapiens, UniProt P14616)", "test": "kinase panel", "assay_type": "biochemical"}, "[20]": {"target": "P38-DELTA (Homo sapiens, UniProt O15264)", "test": "kinase panel", "assay_type": "biochemical"}, "[21]": {"target": "CDK7 (Homo sapiens, UniProt P50613)", "test": "kinase panel", "assay_type": "biochemical"}, "[22]": {"target": "PKA (Homo sapiens, UniProt P17612)", "test": "kinase panel", "assay_type": "biochemical"}, "[23]": {"target": "Adrenergic Alpha 2C receptor (Homo sapiens, UniProt P18825)", "test": "Adrenergic Alpha 2C receptor assay", "assay_type": "binding"}, "[24]": {"target": "FRAP1 (Homo sapiens, UniProt P42345)", "test": "kinase panel", "assay_type": "biochemical"}, "[25]": {"target": "PYK2 (Homo sapiens, UniProt Q14289)", "test": "kinase panel", "assay_type": "biochemical"}, "[26]": {"system": "L858R/T790M/C797S mutant lung tumors (genetically engineered mice)", "test": "Mouse efficacy study, tumor volume by MRI", "assay_type": "in vivo", "settings": "EAI045 and cetuximab", "how_it_was_run": "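Transgenic lung tumors were induced at 6 weeks of age: exon19del/T790M mice by doxycycline diet, L858R/T790M/C797S mice by intranasal Ad-Cre. The test compound in 10% NMP/90% PEG-300 was given at 60 mg/kg daily by oral gavage. […] MRI ran at baseline and every 2 weeks, and tumor volume was quantified in 3D at 4 weeks. Cohorts were non-blinded and not randomized.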"}, "[27]": {"target": "JAK1 (Homo sapiens, UniProt P23458)", "sequence (P23458 whole entry)": "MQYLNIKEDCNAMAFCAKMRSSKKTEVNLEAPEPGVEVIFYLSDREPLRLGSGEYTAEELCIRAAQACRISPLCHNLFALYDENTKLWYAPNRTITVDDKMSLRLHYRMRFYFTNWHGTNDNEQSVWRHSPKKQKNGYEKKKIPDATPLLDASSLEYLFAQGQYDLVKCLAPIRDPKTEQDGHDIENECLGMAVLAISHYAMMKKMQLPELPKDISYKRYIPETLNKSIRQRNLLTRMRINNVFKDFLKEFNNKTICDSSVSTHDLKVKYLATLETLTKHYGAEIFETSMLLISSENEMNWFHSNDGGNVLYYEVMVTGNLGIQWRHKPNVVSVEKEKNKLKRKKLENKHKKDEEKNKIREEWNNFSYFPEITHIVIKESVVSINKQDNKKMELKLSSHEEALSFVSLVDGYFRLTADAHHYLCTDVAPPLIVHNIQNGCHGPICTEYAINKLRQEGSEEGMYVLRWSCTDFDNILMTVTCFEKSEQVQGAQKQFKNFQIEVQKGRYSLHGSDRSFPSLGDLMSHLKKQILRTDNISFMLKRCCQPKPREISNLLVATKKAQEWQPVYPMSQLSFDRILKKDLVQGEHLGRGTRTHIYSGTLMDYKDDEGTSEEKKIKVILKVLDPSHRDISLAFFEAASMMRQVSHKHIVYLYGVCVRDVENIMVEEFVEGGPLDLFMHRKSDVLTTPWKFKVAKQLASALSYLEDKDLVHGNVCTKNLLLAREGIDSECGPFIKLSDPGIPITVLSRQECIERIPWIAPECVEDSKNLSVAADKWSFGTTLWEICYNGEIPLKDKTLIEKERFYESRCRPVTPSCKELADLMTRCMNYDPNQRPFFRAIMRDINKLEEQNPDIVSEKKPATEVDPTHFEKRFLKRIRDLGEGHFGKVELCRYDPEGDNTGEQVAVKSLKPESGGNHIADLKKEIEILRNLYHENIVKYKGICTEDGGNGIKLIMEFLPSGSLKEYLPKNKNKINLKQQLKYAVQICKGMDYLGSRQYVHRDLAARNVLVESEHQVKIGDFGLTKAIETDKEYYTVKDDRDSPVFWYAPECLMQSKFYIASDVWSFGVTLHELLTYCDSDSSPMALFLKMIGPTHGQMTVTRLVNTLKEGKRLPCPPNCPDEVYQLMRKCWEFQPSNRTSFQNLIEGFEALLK", "test": "kinase panel", "assay_type": "biochemical"}, "[28]": {"target": "GRK5 (Homo sapiens, UniProt P34947)", "test": "kinase panel", "assay_type": "biochemical"}, "[29]": {"target": "BRSK1 (Homo sapiens, UniProt Q8TDC3)", "test": "kinase panel", "assay_type": "biochemical"}, "[30]": {"target": "PKACB (Homo sapiens, UniProt P22694)", "test": "kinase panel", "assay_type": "biochemical"}, "[31]": {"target": "ALK5 (Homo sapiens, UniProt P36897)", "test": "kinase panel", "assay_type": "biochemical"}, "[32]": {"target": "PRKD3 (Homo sapiens, UniProt O94806)", "test": "kinase panel", "assay_type": "biochemical"}, "[33]": {"target": "PRKG1 (Homo sapiens, UniProt Q13976)", "test": "kinase panel", "assay_type": "biochemical"}, "[34]": {"target": "MNK2 (Homo sapiens, UniProt Q9HBH9)", "test": "kinase panel", "assay_type": "biochemical"}, "[35]": {"target": "NEK7 (Homo sapiens, UniProt Q8TDX7)", "sequence (Q8TDX7 whole entry)": "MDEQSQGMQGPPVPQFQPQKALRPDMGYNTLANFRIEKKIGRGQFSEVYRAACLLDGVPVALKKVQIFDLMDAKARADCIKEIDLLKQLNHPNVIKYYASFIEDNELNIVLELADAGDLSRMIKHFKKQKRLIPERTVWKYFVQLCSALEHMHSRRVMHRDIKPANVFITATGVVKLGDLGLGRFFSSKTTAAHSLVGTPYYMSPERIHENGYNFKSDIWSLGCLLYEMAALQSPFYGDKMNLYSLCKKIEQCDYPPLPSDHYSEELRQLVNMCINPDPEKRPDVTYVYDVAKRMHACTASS", "test": "kinase panel", "assay_type": "biochemical"}, "[36]": {"target": "PI3K-ALPHA (Homo sapiens, UniProt P42336)", "sequence (P42336 whole entry)": "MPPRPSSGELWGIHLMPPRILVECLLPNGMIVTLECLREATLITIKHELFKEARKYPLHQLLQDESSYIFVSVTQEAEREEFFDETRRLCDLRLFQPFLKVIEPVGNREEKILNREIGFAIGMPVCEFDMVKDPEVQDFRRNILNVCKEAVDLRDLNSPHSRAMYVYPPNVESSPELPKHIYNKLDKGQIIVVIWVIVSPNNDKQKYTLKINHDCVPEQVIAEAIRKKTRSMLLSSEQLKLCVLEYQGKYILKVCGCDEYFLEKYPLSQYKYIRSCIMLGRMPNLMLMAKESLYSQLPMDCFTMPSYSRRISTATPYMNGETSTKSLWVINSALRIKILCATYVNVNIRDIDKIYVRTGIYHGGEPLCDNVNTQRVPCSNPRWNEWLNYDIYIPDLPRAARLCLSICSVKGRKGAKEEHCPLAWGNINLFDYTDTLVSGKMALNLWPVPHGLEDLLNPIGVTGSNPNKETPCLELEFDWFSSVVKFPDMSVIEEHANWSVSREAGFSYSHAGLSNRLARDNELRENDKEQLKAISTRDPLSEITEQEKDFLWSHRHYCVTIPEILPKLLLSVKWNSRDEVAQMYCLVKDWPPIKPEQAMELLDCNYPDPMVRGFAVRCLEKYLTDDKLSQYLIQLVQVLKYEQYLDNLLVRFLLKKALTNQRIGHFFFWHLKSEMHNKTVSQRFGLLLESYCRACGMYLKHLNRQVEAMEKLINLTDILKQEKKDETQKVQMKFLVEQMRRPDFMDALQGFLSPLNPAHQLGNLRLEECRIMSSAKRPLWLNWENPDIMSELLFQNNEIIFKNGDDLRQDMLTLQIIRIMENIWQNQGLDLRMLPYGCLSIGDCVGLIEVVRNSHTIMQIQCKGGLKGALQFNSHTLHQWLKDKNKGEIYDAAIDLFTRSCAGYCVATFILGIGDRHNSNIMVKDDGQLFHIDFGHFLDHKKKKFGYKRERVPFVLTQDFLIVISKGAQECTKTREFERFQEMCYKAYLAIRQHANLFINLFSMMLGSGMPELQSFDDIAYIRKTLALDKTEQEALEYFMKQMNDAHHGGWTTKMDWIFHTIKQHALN", "sequence (P27986 whole entry partner)": "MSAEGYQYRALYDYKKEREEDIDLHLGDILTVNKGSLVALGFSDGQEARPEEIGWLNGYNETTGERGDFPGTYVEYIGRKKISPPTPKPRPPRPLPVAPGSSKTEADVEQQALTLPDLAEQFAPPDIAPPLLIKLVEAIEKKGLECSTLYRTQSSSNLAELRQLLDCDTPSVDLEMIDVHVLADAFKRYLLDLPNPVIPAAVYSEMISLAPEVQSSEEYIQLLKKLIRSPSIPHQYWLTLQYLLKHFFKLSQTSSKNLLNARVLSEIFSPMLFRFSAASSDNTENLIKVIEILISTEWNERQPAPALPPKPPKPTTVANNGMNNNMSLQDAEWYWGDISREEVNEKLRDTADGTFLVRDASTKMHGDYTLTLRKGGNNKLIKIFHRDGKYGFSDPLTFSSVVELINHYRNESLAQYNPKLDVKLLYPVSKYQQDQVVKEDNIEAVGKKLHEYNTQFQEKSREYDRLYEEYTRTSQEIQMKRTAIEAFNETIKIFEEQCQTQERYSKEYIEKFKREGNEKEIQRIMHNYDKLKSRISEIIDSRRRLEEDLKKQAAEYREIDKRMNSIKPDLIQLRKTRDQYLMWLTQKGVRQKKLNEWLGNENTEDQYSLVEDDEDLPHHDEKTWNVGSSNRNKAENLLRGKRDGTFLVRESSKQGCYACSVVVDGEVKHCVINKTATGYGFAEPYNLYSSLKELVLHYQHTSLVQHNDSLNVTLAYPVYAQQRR", "test": "kinase panel", "assay_type": "biochemical"}, "[37]": {"target": "TTK (Homo sapiens, UniProt P33981)", "sequence (P33981 whole entry)": "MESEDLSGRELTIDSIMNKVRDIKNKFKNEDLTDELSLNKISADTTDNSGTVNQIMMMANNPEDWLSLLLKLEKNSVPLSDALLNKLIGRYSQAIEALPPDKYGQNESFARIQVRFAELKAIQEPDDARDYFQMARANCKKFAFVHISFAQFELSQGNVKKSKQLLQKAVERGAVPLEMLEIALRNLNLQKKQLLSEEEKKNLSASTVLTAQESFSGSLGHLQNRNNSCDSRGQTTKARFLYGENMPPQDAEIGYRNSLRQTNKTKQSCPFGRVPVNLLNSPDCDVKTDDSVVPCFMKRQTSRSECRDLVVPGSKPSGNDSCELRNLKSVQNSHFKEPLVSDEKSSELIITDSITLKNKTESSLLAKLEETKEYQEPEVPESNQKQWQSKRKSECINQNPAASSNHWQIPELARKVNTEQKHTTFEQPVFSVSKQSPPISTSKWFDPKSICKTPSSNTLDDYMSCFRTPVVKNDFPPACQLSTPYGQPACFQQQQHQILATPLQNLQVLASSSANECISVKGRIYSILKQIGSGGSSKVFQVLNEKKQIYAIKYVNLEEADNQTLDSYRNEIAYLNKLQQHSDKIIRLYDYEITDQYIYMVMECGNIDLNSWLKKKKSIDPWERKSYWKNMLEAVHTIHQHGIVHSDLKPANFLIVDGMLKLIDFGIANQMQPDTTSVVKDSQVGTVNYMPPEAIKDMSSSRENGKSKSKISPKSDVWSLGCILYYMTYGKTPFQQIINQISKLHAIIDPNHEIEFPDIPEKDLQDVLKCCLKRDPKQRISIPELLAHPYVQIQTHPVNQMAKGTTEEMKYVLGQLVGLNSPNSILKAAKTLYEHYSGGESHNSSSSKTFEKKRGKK", "test": "kinase panel", "assay_type": "biochemical"}, "[38]": {"target": "SPHK2 (Homo sapiens, UniProt Q9NRA0)", "test": "kinase panel", "assay_type": "biochemical"}, "[39]": {"system": "L858R/T790M/I941R EGFR Ba/F3 cells", "test": "Ba/F3 cell proliferation", "assay_type": "cell-based", "settings": "Ba/F3 L858R/T790M/I941R versus L858R/T790M", "how_it_was_run": "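The I941R mutation was introduced into L858R/T790M EGFR by site-directed mutagenesis, and Ba/F3 stable clones were selected in puromycin (2 μg/ml). Cells were treated with the test compound for 72 h and growth was read by MTS assay. Points were run in six wells, with experiments repeated at least three times. Curves were fitted by non-linear regression to a sigmoidal dose response.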"}}}
{"smiles": "O=C(Nc1nccs1)C(c1cc(F)ccc1O)N1Cc2ccccc2C1=O", "note": "(stereo not drawn) [EAI045, 2-(5-fluoro-2-hydroxyphenyl)-2-(1-oxo-2,3-dihydro-1H-isoindol-2-yl)-N-(1,3-thiazol-2-yl)acetamide]", "values": [{"measurement": "inhibition at 1 µM", "setting": "[1]", "value": 0, "unit": "%"}, {"measurement": "inhibition at 1 µM", "setting": "[2]", "value": 4, "unit": "%"}, {"measurement": "inhibition at 1 µM", "setting": "[3]", "value": 0, "unit": "%"}, {"measurement": "IC50", "setting": "[4]", "value": 7, "unit": "µM"}, {"measurement": "inhibition of other kinases in the panel", "setting": "[5]", "value": "≤ 20", "unit": "%"}, {"measurement": "inhibition at 1 µM", "setting": "[6]", "value": 0, "unit": "%"}, {"measurement": "inhibition at 1 µM", "setting": "[7]", "value": 0, "unit": "%"}, {"measurement": "inhibition at 1 µM", "setting": "[8]", "value": 2, "unit": "%"}, {"measurement": "inhibition at 1 µM", "setting": "[9]", "value": 0, "unit": "%"}, {"measurement": "inhibition at 1 µM", "setting": "[10]", "value": 13, "unit": "%"}, {"measurement": "inhibition at 1 µM", "setting": "[11]", "value": 0, "unit": "%"}, {"measurement": "inhibition at 1 µM", "setting": "[12]", "value": 1, "unit": "%"}, {"measurement": "inhibition at 1 µM", "setting": "[13]", "value": 0, "unit": "%"}, {"measurement": "inhibition at 1 µM", "setting": "[14]", "value": 0, "unit": "%"}, {"measurement": "inhibition at 1 µM", "setting": "[15]", "value": 0, "unit": "%"}, {"measurement": "inhibition at 1 µM", "setting": "[16]", "value": 0, "unit": "%"}, {"measurement": "inhibition at 1 µM", "setting": "[17]", "value": 0, "unit": "%"}, {"measurement": "inhibition at 1 µM", "setting": "[18]", "value": 0, "unit": "%"}, {"measurement": "inhibition at 1 µM", "setting": "[19]", "value": 0, "unit": "%"}, {"measurement": "inhibition at 1 µM", "setting": "[20]", "value": 0, "unit": "%"}, {"measurement": "inhibition at 1 µM", "setting": "[21]", "value": 0, "unit": "%"}, {"measurement": "inhibition at 1 µM", "setting": "[22]", "value": 3, "unit": "%"}, {"measurement": "IC50", "setting": "[23]", "value": "> 30", "unit": "µM"}, {"measurement": "inhibition at 1 µM", "setting": "[24]", "value": 0, "unit": "%"}, {"measurement": "inhibition at 1 µM", "setting": "[25]", "value": 4, "unit": "%"}, {"measurement": "tumor response", "setting": "[26]", "value": "marked tumor shrinkage"}, {"measurement": "inhibition at 1 µM", "setting": "[27]", "value": 0, "unit": "%"}, {"measurement": "inhibition at 1 µM", "setting": "[28]", "value": 0, "unit": "%"}, {"measurement": "inhibition at 1 µM", "setting": "[29]", "value": 0, "unit": "%"}, {"measurement": "inhibition at 1 µM", "setting": "[30]", "value": 0, "unit": "%"}, {"measurement": "inhibition at 1 µM", "setting": "[31]", "value": 0, "unit": "%"}, {"measurement": "inhibition at 1 µM", "setting": "[32]", "value": 0, "unit": "%"}, {"measurement": "inhibition at 1 µM", "setting": "[33]", "value": 0, "unit": "%"}, {"measurement": "inhibition at 1 µM", "setting": "[34]", "value": 3, "unit": "%"}, {"measurement": "inhibition at 1 µM", "setting": "[35]", "value": 0, "unit": "%"}, {"measurement": "inhibition at 1 µM", "setting": "[36]", "value": 0, "unit": "%"}, {"measurement": "inhibition at 1 µM", "setting": "[37]", "value": 0, "unit": "%"}, {"measurement": "inhibition at 1 µM", "setting": "[38]", "value": 0, "unit": "%"}, {"measurement": "sensitivity of proliferation to the allosteric inhibitor", "setting": "[39]", "value": "dramatically more sensitive"}]}
